The results in this text go back to ChEMBL document CHEMBL4052824, “Interfering with HuR-RNA Interaction: Design, Synthesis and Biological Characterization of Tanshinone Mimics as Novel, Effective HuR Inhibitors” (J Med Chem, 2018).

Activity calls are given as the source filed them. No cut-off for these calls is given here.

The test system of assay [1] is PANC-1. Kind of assay: Cytotoxicity against human PANC1 cells assessed as decrease in cell viability after 72 hrs by OZBlue assay. Conditions: PANC-1, 72 h.
Assay [2] concerns MCF7. Kind of assay: Cytotoxicity against human MCF7 cells assessed as decrease in cell viability after 72 hrs by OZBlue assay. The following applies: MCF7, 72 h.
In assay [3] the test system is MDA-MB-231. Kind of assay: Cytotoxicity against human MDA-MB-231 cells assessed as decrease in cell viability after 72 hrs by OZBlue assay. Conditions: MDA-MB-231, 72 h.
For assay [4], the target named is T1, ELAV-like protein 1 (Homo sapiens, UniProt Q15717). Kind of assay: Binding affinity to human full length recombinant His-tagged HuR expressed in Escherichia coli […] assessed as inhibition of interaction with single-strand Bi-AU RNA probe by AlphaScreen assay. For orientation: Bead proximity is the source of the signal in Alpha formats.
T1 sequence (Q15717 whole entry): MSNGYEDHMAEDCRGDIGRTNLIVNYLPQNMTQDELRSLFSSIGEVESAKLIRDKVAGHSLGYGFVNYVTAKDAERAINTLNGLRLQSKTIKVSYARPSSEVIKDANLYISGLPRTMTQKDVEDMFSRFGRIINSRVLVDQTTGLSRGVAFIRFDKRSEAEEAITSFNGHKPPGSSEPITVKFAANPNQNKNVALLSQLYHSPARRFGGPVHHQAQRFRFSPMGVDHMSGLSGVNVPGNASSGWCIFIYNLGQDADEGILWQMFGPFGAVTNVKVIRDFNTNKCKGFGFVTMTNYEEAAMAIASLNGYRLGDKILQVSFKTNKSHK
The target of assay [5] is T1, ELAV-like protein 1. As to the kind of experiment: Change in HuR localization from nucleus to cytoplasm in human MCF7 cells at 1 uM after 3 hrs by DAPI staining-based immunofluorescence method. The class given is cell-based. The method in brief:
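MCF7 cells, 8.000/well, treated 3 h alongside DMSO control, then fixed in 3.7% PFA for 15 min at RT. Permeabilised 10 min (200 mM sucrose, 0.2% Triton X-100) and blocked 15 min in 2% BSA. Stained with anti-HuR (1:250), Alexa 594 secondary (1:500) and DAPI (1.5 μg/mL). Imaged at 40×, 13 fields/well. Read-out: nuclear/cytoplasmic HuR ratio, mean of single cells per well.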

The target of assay [6] is T1, ELAV-like protein 1. Kind of assay: Binding affinity to human full length recombinant HuR expressed in Escherichia coli […] assessed as inhibition of interaction with 5'-DY681-labeled AU-rich RNA probe at 5 uM after 30 mins by REMSA. An outline of the steps: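 Non-denaturing, non-cross-linked REMSA: full-length recombinant His-tagged HuR (E. coli-expressed) in at least 10-fold excess incubated 30 min with 75 fmol 5′-DY681-labeled AU-rich RNA probe plus DMSO or compound at 5 μM; reduction of shifted probe band scored qualitatively.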

In assay [7] the test system is PANC-1. As to the kind of experiment: Antimigratory activity in human PANC1 cells at 5 to 20 uM after 24 to 48 hrs by scratch assay. The class given is functional, cell-based. An outline of the steps: (§1)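 Scratch assay: monolayers in DMEM with 10% FBS wounded with a pipette tip, then treated with DMSO or compound; the same field imaged at 0, 24 and 48 h at 5× magnification and residual open wound area measured. Student t test.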

Assay [8] has as its system MCF7. As to the kind of experiment: Downregulation of RPLP0 mRNA expression in human MCF7 cells at 5 uM after 6 hrs by qRT-PCR method. The format is functional, cell-based. The method in brief: (§2)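 MCF7 cells treated with 5 μM compound or DMSO for 6 h. Total RNA extracted, transcript levels measured by qRT-PCR and normalized to RNA18s. Biological triplicate, mean ± SD, t test versus control.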
In general terms: Real-time PCR tracks product formation cycle by cycle.

Assay [9] has as its system MDA-MB-231. As to the kind of experiment: Antimigratory activity in human MDA-MB-231 cells at 5 to 20 uM after 24 to 48 hrs by scratch assay. The format is functional, cell-based. An outline of the steps: as §1
A short description of assay [10]: Binding affinity to TNF AU-rich elements (unknown origin) at 10 uM by CD spectroscopic method. An outline of the steps: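 Circular dichroism of TNF-ARE RNA (10 μM final) with compound (10 μM) in 10 mM sodium phosphate, pH 7.3. Spectra were recorded at 240–350 nm and 100 nm/min. The spectrum of compound alone (10 μM) in the same buffer was subtracted, and Δε was plotted to judge any change in RNA conformation.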

Assay [11] in a line: Binding affinity to 5'-DY681-labeled AU-rich RNA probe (unknown origin) at 5 uM after 30 mins by REMSA. An outline of the steps:
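Non-denaturing, non-cross-linked gel-shift assay: 75 fmol of 5′-DY681-labeled AU-rich RNA probe incubated 30 min with compound at 5 μM, with DMSO as control. The probe was read by its fluorescent label to detect a shift or loss of the free RNA band.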

Assay [12] concerns MCF7. Kind of assay: Downregulation of HPRT1 mRNA expression in human MCF7 cells at 5 uM after 6 hrs by qRT-PCR method. The format is functional, cell-based. The method in brief: as §2

`COc1ccc(SC2=CC(=O)C(=O)c3c(-c4ccccc4)cn(S(=O)(=O)c4ccccc4)c32)cc1`: the IC50 – broadly, the midpoint of a concentration-inhibition curve – in the assay with PANC-1 [1] amounted to 13.6 µM; in the assay on MCF7 [2], 23.5 µM; in the assay with MDA-MB-231 [3], 14.3 µM.
Consider `Cc1cccc2c3c(ccc12)C1=C(C(=O)C3=O)[C@@H](C)CO1` [DIHYDROTANSHINONE I], for which the Ki (in general, a measure of affinity in units of concentration, obtained from inhibition or displacement) at ELAV-like protein 1 [4] came out at 0.05 µM. In addition, the IC50 in the assay on PANC-1 [1] amounted to 2.91 µM; in the assay with MCF7 [2] it was 3.73 µM; with MDA-MB-231 [3], 8.99 µM. Also, the outcome at ELAV-like protein 1 [5] was inactive.
Take `COc1ccc(-c2cn(S(=O)(=O)c3ccccc3)c3c2C(=O)C(=O)C=C3)cc1`: the Ki on ELAV-like protein 1 [4] was greater than 0.2 µM.
Same read-out and setting: the same measure for `O=C1C=Cc2c(c(-c3ccccc3)cn2S(=O)(=O)c2cccc([N+](=O)[O-])c2)C1=O`: greater than 0.1 µM.
The same measure, in the same setting: the same measure for `O=C1C=C(c2ccc([N+](=O)[O-])cc2)c2c(c(-c3ccccc3)cn2S(=O)(=O)c2ccccc2)C1=O`: greater than 0.1 µM.
On to `O=C1C=Cc2c(c(-c3ccccc3)cn2S(=O)(=O)c2ccc([N+](=O)[O-])cc2)C1=O`, for which, at ELAV-like protein 1 [6], the inhibition entry was “Active”.
As for `COc1cccc(-c2cn(S(=O)(=O)c3ccccc3)c3c2C(=O)C(=O)C=C3)c1`, the Ki on ELAV-like protein 1 [4] was greater than 0.2 µM.
Take `O=C1C=C(c2ccccc2)c2c(c(-c3ccccc3)cn2S(=O)(=O)c2ccccc2)C1=O`: the Ki on ELAV-like protein 1 [4] was greater than 0.1 µM.
With `O=C1C=C(Sc2ccccc2)c2c(c(-c3ccccc3)cn2S(=O)(=O)c2ccccc2)C1=O`, the IC50 with PANC-1 [1] worked out at 24.9 µM; in the assay with MCF7 [2], 28.7 µM; in the assay with MDA-MB-231 [3], 23.8 µM. In addition, the inhibition entry at ELAV-like protein 1 [6] was “Active”.
For `O=C1C(=O)c2c(-c3ccccc3)cn(S(=O)(=O)c3ccccc3)c2C2=C1C1C=CC2CC1` (stereo unspecified), the Ki at ELAV-like protein 1 [4] is greater than 0.3 µM.
Still for that read-out and setting: the same measure for `CC1=CC(=O)C(=O)c2c(-c3ccccc3)cn(S(=O)(=O)c3ccccc3)c21`: greater than 0.2 µM.
On the same count and under the same terms, then `CN(C)c1ccc(-c2cn(S(=O)(=O)c3ccccc3)c3c2C(=O)C(=O)C=C3)cc1`, with greater than 0.1 µM.
On to `Cc1ccccc1-c1cn(S(=O)(=O)c2ccccc2)c2c1C(=O)C(=O)C=C2`, for which the IC50 in the assay on PANC-1 [1] was 25.9 µM; with MCF7 [2] it was 58.5 µM; in the assay on MDA-MB-231 [3], 47.2 µM. Further, the inhibition entry on ELAV-like protein 1 [6] was “Active”.
Regarding `O=C1C=Cc2c(c(-c3ccccc3)cn2S(=O)(=O)c2ccccc2)C1=O`, the outcome with PANC-1 [7] and with MDA-MB-231 [9] was Active. The outcome (with MCF7 [8]; in assay [10]; in assay [11]; in the assay with MCF7 [12]) was inactive. Further, the IC50 amounted to 26.5 µM with PANC-1 [1], 32.7 µM in the assay with MCF7 [2] and 24.2 µM with MDA-MB-231 [3].
`O=C(O)Cc1ccc(SC2=CC(=O)C(=O)c3c(-c4ccccc4)cn(S(=O)(=O)c4ccccc4)c32)cc1`: the inhibition entry at ELAV-like protein 1 [6] was “Active”.
For the molecule `O=C1C=Cc2c(c(-c3ccccc3)cn2S(=O)(=O)c2cccc(F)c2)C1=O`, the Ki on ELAV-like protein 1 [4] was greater than 0.1 µM.
